Common to all, as to assay type: functional
The species named for assay [1] is Mus musculus. As to the kind of experiment: Evaluated for effect against passive cutaneous anaphylaxis in female BALB/c mice immunized with 10 ug of DNP-As and 2 mg of Al(OH3) after day 21; PCA (log2). The procedure, abridged: (§1)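 Female BALB/c mice received 10 μg DNP-As and 2 mg Al(OH)3 on day 0, then 100 (mg/kg)/day po in 2% NaHCO3 for 5 days after immunization. Sera were taken on days 10, 21 and 30 and pooled from five mice. PCA was done in normal male Wistar rats: serum id in duplicate, then 1 mg DNP-As with 5 mg Evans blue iv; titer is the greatest dilution with a reaction >5 mm.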

Assay [2] is filed under the species Rattus norvegicus. As to the kind of experiment: Evaluated for effect against passive hemagglutinination in rats immunized with DNP-As and B. pertussis; PHA(log2). In short, it runs like this:
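Rats were immunized day 0 with 1 mg DNP-As plus 10¹⁰ killed B. pertussis, boosted day 5 with 0.5 mg DNP-As alone, and titers read on day 8. Dosing was 100 (mg/kg)/day ip for 5 days from day 0. Serum dilutions were incubated with DNP-As-coupled sheep erythrocytes for 2 h at 37 °C; complete agglutination endpoint as 2^n; means ± SE, eight rats.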

For assay [3], the species on record is Rattus norvegicus. As to the kind of experiment: Evaluated for effect against passive cutaneous anaphylaxis in rats immunized with DNP-As and B. pertussis; PCA (log2). In short, it runs like this: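 Rats were immunized with 1 mg DNP-As and 10^10 B. pertussis on day 0 and boosted with 0.5 mg DNP-As on day 5. Drug was given at 100 (mg/kg)/day ip for 5 days from day 0, and serum was taken on day 8. PCA was read in male Wistar rats after id serum, with iv DNP-As and Evans blue. Titer is the greatest dilution with a spot >5 mm; means ± SE of eight rats.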

The species entered for assay [4] is Mus musculus. Kind of assay: Evaluated for effect against passive cutaneous anaphylaxis in female BALB/c mice immunized with 10 ug of DNP-As and 2 mg of Al(OH3) after day 10; PCA (log2). The procedure, abridged: as §1
The species entered for assay [5] is Mus musculus. As to the kind of experiment: Evaluated for effect against passive cutaneous anaphylaxis in female BALB/c mice immunized with 10 ug of DNP-As and 2 mg of Al(OH3) after day 30; PCA (log2). In short, it runs like this: as §1
The species named for assay [6] is Mus musculus. As to the kind of experiment: Evaluated for effect against passive hemagglutinination in female BALB/c mice immunized with 10 ug of DNP-As and 2 mg of Al(OH3) after day 21; PHA(log2). The procedure, abridged: (§2)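 Female BALB/c mice were given 10 μg DNP-As and 2 mg Al(OH)3 on day 0, then 100 (mg/kg)/day po in 2% NaHCO3 for 5 days after immunization. Pooled sera from five mice (days 10, 21, 30) were serially diluted and mixed with sheep red cells coupled to DNP-As via glutaraldehyde, then held 2 h at 37 °C. Titer is the greatest dilution with complete agglutination, expressed as n of 2^n.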

For assay [7], the species on record is Mus musculus. As to the kind of experiment: Evaluated for effect against passive hemagglutinination in female BALB/c mice immunized with 10 ug of DNP-As and 2 mg of Al(OH3) after day 10; PHA(log2). In short, it runs like this:
as §2

Assay [8] is filed under the species Mus musculus. As to the kind of experiment: Evaluated for effect against passive hemagglutinination in female BALB/c mice immunized with 10 ug of DNP-As and 2 mg of Al(OH3) after day 30; PHA(log2). In short, it runs like this: as §2
For assay [9], the species on record is Mus musculus. As to the kind of experiment: Evaluated for effect against passive hemagglutinination (PHA) in female BALB/c mice immunized with 10 ug of DNP-As and 2 mg of Al(OH3) after day 10; PHA(log2). The procedure, abridged:
as §2

For assay [10], the species on record is Rattus norvegicus. Kind of assay: Evaluated for effect against passive hemagglutinination in female wistar rats; PHA(log2). The procedure, abridged:
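Female Wistar rats were immunized with 1 mg DNP-As plus 10¹⁰ killed B. pertussis on day 0, boosted on day 5 with 0.5 mg DNP-As, and sera taken on day 8. Compound in 2% NaHCO₃ was given at 100 (mg/kg)/day po for 5 days from day 0. Hemagglutination used DNP-As-coupled sheep RBC, 2 h at 37 °C; titer is the highest complete-agglutination dilution (log2); mean ± SE, eight rats.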

Assay [11] is filed under the species Mus musculus. Kind of assay: Evaluated for effect against passive hemagglutinination (PHA) in female BALB/c mice immunized with 10 ug of DNP-As and 2 mg of Al(OH3) after day 21; PHA(log2). The procedure, abridged:
as §2

The species named for assay [12] is Mus musculus. Kind of assay: Evaluated for effect against passive cutaneous anaphylaxis (PCA) in female BALB/c mice immunized with 10 ug of DNP-As and 2 mg of Al(OH3) after day 30; PCA (log2). In short, it runs like this:
as §1

Assay [13] is filed under the species Mus musculus. Kind of assay: Evaluated for effect against passive cutaneous anaphylaxis (PCA) in female BALB/c mice immunized with 10 ug of DNP-As and 2 mg of Al(OH3) after day 21; PCA (log2). The procedure, abridged:
as §1

For assay [14], the species on record is Rattus norvegicus. As to the kind of experiment: Evaluated for effect against passive cutaneous anaphylaxis in female wistar rats; PCA (log2). In short, it runs like this:
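Female Wistar rats (190–210 g) were immunized with 1 mg DNP-As plus 10^10 killed B. pertussis on day 0 and boosted with 0.5 mg DNP-As on day 5; serum was taken on day 8. Drug was given at 100 (mg/kg)/day po in 2% NaHCO3 for 5 days from day 0. Serum was then tested by PCA in normal male rats (Evans blue readout, >5 mm cutoff). Values are means ± SE, n=8.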

The species entered for assay [15] is Mus musculus. Kind of assay: Evaluated for effect against passive hemagglutinination (PHA) in female BALB/c mice immunized with 10 ug of DNP-As and 2 mg of Al(OH3) after day 30; PHA(log2). The procedure, abridged: as §2
Assay [16] is filed under the species Mus musculus. Kind of assay: Evaluated for effect against passive cutaneous anaphylaxis (PCA) in female BALB/c mice immunized with 10 ug of DNP-As and 2 mg of Al(OH3) after day 10; PCA (log2). In short, it runs like this:
as §1

SMILES strings stand for the structures.

For `OC[C@@]1(OCc2ccccc2)OC[C@@H](O)[C@H](O)[C@@H]1O`, the PCA in the assay listed under Mus musculus [1] is recorded as 9; in the assay filed under Rattus norvegicus [3], 7; in the assay filed under Mus musculus [4], 8.6; in the assay filed under Mus musculus [5] it was 8.4. Also, the PHA was found to be 9 in the assay listed under Rattus norvegicus [2], 5 in the assay filed under Mus musculus [6], 6 in the assay listed under Mus musculus [7] and 6 in the assay filed under Mus musculus [8].

Turning to `CCO[C@]1(CO)OC[C@@H](O)[C@H](O)[C@@H]1O`, the PHA in the assay filed under Mus musculus [9] was 5; in the assay filed under Rattus norvegicus [10] it was 8.5; in the assay filed under Mus musculus [11], 5; in the assay listed under Rattus norvegicus [2], 7.9; in the assay filed under Mus musculus [15], 6. For the same molecule, the PCA came out at 7.1 in the assay listed under Rattus norvegicus [3]; 7.8 in the assay listed under Mus musculus [12]; 8.3 in the assay filed under Mus musculus [13]; 6.7 in the assay listed under Rattus norvegicus [14]; 7.9 in the assay filed under Mus musculus [16].

In the case of `CCO[C@@]1(CO)O[C@H](CO)[C@@H](O)[C@@H]1O`, the PCA in the assay listed under Rattus norvegicus [3] was 6.5.

`CCCCO[C@@]1(CO)O[C@H](CO)[C@@H](O)[C@@H]1O` returned a PCA in the assay filed under Rattus norvegicus [3] of 6.7.

As to `CCCO[C@@]1(CO)O[C@H](CO)[C@@H](O)[C@@H]1O`, in the assay filed under Rattus norvegicus [3], the PCA is given as 7.3.

For `CCO[C@]1(CO)O[C@H](CO)[C@@H](O)[C@@H]1O`, the PCA in the assay listed under Rattus norvegicus [3] amounted to 6.1.

On to `O=P1(N(CCCl)CCCl)NCCCO1` (centres undefined) [CYCLOPHOSPHAMIDE ANHYDROUS], for which the PHA in the assay listed under Rattus norvegicus [2] turned out to be 1.3. Besides, the PCA in the assay listed under Rattus norvegicus [3] is listed as <2.
